Measured values: paper PMC7736561 (Angewandte Chemie (International ed. in English), 2020)

Assays:
[1] = Histology staining of bone sections; set-up: species or system mouse
In short: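 Thin sections of mouse tibia were treated with a 5 μM probe solution for 30 minutes and then imaged by fluorescence microscopy. For the demineralized comparison, slices were pre-treated with EDTA before staining. A charge-balanced, net-neutral peptide probe served as the control stain.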

Water solubility = assay type: physicochemical; settings: in water
[2] = Self-aggregation in water by absorption spectrum; assay type: physicochemical; settings: absorption spectrum in water (Figures S7, S10)
Asp-N = assay: Proteolytic degradation by Asp-N endoproteinase, LCMS analysis; assay type: in vitro ADME; settings: SF8(DDDDG)2 vs linear azido-DDDDG, 2 hours
In short: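 The test compound and the linear pentapeptide comparator were each incubated separately at 10 μM with Asp-N, an endoproteinase that cleaves peptide bonds on the N-terminal side of aspartic acid residues.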

[3] = Chemical stability of squaraine fluorophore in PBS; assay type: physicochemical; settings: pH 7.4, followed over 15 hours (Figure S11A)

water solubility (Water solubility)	self-aggregation [2]	factor by which proteolytic degradation of the peptide sequence was reduced (Asp-N)	Substance	staining of demineralized bone slices ([1]; bone slices demineralized with pre-treatment of EDTA (Figure S26))	staining of bone histology slices ([1]; thin sections of mouse tibia bone, probe 5 μM, 30 minutes)	chemical stability, fluorescence profile of solution [3]
high water-solubility	no molecular self-aggregation	3.8	(DDDDG)2 (bicyclic or more) [SF8(DDDDG)2]	no staining	strongly stained the mineral segments	–
soluble	unaggregated	–	(azido-RRRG)2 [SR(azido-RRRG)2]	–	–	almost completely bleached after a few hours

Substance	water solubility (Water solubility)	self-aggregation [2]	factor by which proteolytic degradation of the peptide sequence was reduced (Asp-N)	staining of demineralized bone slices ([1]; bone slices demineralized with pre-treatment of EDTA (Figure S26))	staining of bone histology slices ([1]; thin sections of mouse tibia bone, probe 5 μM, 30 minutes)	chemical stability, fluorescence profile of solution [3]
(azido-DDDDG)2 [SR(azido-DDDDG)2]	low solubility	formation of non-fluorescent H-aggregates	–	–	–	–
